Assay results gathered from unrelated publications.
Target: SRSF protein kinase 2 (SRPK2, Homo sapiens, UniProt P78362)

Compound	test	setting	remaining binding [%]
C=CC(=O)N1CCC(C(=O)NCC(=O)N2CCN(c3nc(-c4cnc(N)nc4C(F)F)nc(N4CCOCC4)n3)CC2)CC1	binding, competition with immobilised ligand	1 µM	100
Cc1cnn2ncc(-c3ccnc(N(C)C)n3)c2c1	binding	1 µM	100
Nc1ncc2c(n1)-c1c([nH]c3ccc(C#CC4CC4)cc13)CCCC2	binding, competition with immobilised ligand	1 µM	82
Cc1cnc(Nc2ccc(C(=O)N3CCC(N4CCCC4)CC3)cc2)nc1-c1cc2ccccc2s1	binding, competition with immobilised ligand	1 µM	100
Cc1nc(Cc2cccc(C(F)(F)F)c2)sc1-c1ccc(C(N)=O)nc1	cell-free assay, competition with immobilised ligand	1 µM	100
c1cnn2ncc(-c3ccnc(N4CCC45COC5)n3)c2c1	binding	1 µM	70
O=C(c1ccc(Nc2nccc(-c3cc4ccccc4s3)n2)cc1)N1CCC(N2CCCC2)CC1	binding, competition with immobilised ligand	1 µM	92
CCN1CCN(Cc2ccc(C(=O)Nc3ccc(C)c(Oc4ccc5c(c4)CC(=O)N5)c3)cc2C(F)(F)F)CC1	binding, competition with immobilised ligand	1 µM	100
Cc1c(NC(=O)c2cc(C(N)=O)nc3cc(F)ccc23)c(C(F)(F)F)nn1Cc1ccc(C(C)(C)C)cc1	cell-free assay, competition with immobilised ligand	1 µM	97
C[C@H]1CCN(c2nccc(-c3cnn4ncccc34)n2)C1	binding	1 µM	93
O=C1NC(c2ccccn2)Sc2ccccc21 (stereo not drawn)	cell-free assay, competition with immobilised ligand	1 µM	100
CNC(=O)[C@@H]1CC[C@@H](n2c(-c3ccc4cnccc4c3)nc3ccc(C(=O)NCc4cccc(C(N)=O)c4)cc32)C1	binding, competition with immobilised ligand	1 µM	100
CN(C)c1nccc(-c2cnc3ncccn23)n1	binding	1 µM	100
CC1=C(C#N)C(c2ccc3c(c2)c(NC(=O)c2ccccc2C)nn3C)C(C#N)=C(C)N1	cell-free assay, competition with immobilised ligand	1 µM	88
O=C(Nc1c[nH]nc1C(=O)NC1CCNCC1)c1cc(F)cc(F)c1	binding, competition with immobilised ligand	1 µM	85
O=C(N1CCS(=O)(=O)CC1)N1C[C@H](c2ccc(OC(F)(F)F)cc2)C[C@H](c2nc(C3CC3)no2)C1	cell-free assay, competition with immobilised ligand	1 µM	100
CN(CCCC(F)(F)F)c1nccc(-c2cnn3ncccc23)n1	binding	1 µM	100
O=C(NCCCN1CCOCC1)c1ccc(Nc2ncc(Cl)c(-c3ccc(Cl)s3)n2)cc1	binding, competition with immobilised ligand	1 µM	75
CC(=O)C1=C(C)N(c2cccc(C(F)(F)F)c2)C(=O)N[C@@H]1c1ccc(C#N)nc1	cell-free assay, competition with immobilised ligand	1 µM	100
N[C@H]1CCN(c2nccc(-c3cnn4ncccc34)n2)C1	binding	1 µM	62
c1cncc(-c2cccc(Nc3nccc(NC4CCCCC4)n3)c2)c1	binding, competition with immobilised ligand	10 µM	100
